Assay results: ChEMBL document CHEMBL5696442, “Discovery of type II inhibitors of TGFβ-activated kinase 1 (TAK1) and mitogen-activated protein kinase kinase kinase kinase 2 (MAP4K2)” (J Med Chem, 2015)

Experiments:
[1] = biological target: Tyrosine-protein kinase CSK (Homo sapiens, UniProt P41240); assay: Inhibition of CSK ACT labeling site harbouring VSDFGLTKEASSTQDTGKLPVKWTAPEALR in human Huh-7 cell lysate at 1 uM by KiNativ Profiling analysis relative to control; type: subcellular
[2] = biological target: T1, Ephrin type-B receptor 4 (Homo sapiens) (UniProt P54760); assay: Inhibition of EphB4 ACT labeling site in human Huh-7 cells at 1 uM by KiNativ Profiling analysis relative to control; type: cell-based
T1 sequence (whole entry): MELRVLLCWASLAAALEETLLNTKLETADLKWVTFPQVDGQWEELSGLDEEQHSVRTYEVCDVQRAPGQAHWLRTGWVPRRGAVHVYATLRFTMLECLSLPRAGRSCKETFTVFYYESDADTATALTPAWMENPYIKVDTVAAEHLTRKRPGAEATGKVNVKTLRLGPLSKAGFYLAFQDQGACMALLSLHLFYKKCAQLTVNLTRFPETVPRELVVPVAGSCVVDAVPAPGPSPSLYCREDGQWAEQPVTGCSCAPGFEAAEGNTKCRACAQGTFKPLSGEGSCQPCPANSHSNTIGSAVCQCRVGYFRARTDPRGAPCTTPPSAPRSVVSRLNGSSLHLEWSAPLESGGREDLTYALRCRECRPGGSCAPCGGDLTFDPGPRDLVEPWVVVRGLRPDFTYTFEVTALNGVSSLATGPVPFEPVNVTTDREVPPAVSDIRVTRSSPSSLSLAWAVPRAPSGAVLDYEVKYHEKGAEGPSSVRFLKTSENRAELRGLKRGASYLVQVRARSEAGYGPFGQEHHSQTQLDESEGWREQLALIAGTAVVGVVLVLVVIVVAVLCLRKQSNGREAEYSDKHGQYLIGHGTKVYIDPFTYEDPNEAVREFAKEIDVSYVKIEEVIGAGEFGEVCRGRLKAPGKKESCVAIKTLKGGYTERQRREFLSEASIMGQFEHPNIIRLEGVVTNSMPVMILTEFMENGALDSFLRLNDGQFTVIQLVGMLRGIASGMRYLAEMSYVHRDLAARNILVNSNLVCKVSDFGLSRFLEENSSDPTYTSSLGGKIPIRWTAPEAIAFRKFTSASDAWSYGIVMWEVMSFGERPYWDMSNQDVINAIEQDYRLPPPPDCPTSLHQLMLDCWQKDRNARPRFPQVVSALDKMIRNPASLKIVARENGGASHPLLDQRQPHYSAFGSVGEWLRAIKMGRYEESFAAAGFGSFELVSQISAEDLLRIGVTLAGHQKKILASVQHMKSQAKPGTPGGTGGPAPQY

[3] = biological target: Cyclin-dependent kinase 1 (Homo sapiens) (UniProt P06493); assay: Inhibition of CDC2 Lys2 labeling site harbouring VLHRDLKPQNLLIDDKGTIK in human A-375 cells at 5 uM by KiNativ Profiling analysis relative to control; type: cell-based
Procedure, shortened: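 Live A375 melanoma cells were treated with compound at 5 or 0.5 μM. The cells were then lysed, and the lysates were labeled with a lysine-reactive ATP or ADP-biotin acyl probe (KiNativ). Inhibition is the compound's protection of each kinase labeling-site peptide from probe labeling, relative to untreated control.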

[4] = biological target: T2, Kinase suppressor of Ras 2 (Homo sapiens) (UniProt Q6VAB6); assay: Inhibition of KSR2 ACT labeling site in human A-375 cells at 0.5 uM by KiNativ Profiling analysis relative to control; type: cell-based
T2 sequence (whole entry): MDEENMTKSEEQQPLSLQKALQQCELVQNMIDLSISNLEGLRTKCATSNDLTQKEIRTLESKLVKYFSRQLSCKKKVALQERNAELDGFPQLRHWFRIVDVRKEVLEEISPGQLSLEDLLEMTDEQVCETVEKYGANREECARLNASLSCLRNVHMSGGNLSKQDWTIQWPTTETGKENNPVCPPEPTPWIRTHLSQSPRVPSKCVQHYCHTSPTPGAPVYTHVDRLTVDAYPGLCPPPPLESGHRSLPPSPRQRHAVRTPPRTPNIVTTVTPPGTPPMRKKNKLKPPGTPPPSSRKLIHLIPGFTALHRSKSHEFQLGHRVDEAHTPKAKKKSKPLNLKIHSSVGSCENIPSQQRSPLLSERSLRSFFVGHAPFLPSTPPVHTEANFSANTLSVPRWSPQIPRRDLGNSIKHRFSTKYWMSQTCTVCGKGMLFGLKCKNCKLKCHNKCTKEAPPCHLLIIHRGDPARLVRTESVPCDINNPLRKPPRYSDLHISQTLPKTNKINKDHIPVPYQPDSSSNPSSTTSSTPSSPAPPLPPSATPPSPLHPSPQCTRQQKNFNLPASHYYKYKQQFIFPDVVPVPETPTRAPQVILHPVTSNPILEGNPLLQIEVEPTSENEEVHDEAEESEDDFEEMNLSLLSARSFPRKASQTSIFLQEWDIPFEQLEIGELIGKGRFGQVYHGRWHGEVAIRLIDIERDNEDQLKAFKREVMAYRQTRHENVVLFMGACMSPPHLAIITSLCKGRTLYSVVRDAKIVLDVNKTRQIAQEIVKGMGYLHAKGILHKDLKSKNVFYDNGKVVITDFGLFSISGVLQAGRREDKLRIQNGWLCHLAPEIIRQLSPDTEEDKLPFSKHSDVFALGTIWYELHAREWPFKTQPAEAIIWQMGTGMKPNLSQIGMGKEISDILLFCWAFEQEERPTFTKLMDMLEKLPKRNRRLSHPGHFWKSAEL

[5] = biological target: Misshapen-like kinase 1 (Homo sapiens) (UniProt Q8N4C8); assay: Inhibition of ZC3/MINK Lys2 labeling site in human A-375 cells at 0.5 uM by KiNativ Profiling analysis relative to control; type: cell-based
Sequence of Misshapen-like kinase 1 (Homo sapiens) (Q8N4C8 whole entry, looked up): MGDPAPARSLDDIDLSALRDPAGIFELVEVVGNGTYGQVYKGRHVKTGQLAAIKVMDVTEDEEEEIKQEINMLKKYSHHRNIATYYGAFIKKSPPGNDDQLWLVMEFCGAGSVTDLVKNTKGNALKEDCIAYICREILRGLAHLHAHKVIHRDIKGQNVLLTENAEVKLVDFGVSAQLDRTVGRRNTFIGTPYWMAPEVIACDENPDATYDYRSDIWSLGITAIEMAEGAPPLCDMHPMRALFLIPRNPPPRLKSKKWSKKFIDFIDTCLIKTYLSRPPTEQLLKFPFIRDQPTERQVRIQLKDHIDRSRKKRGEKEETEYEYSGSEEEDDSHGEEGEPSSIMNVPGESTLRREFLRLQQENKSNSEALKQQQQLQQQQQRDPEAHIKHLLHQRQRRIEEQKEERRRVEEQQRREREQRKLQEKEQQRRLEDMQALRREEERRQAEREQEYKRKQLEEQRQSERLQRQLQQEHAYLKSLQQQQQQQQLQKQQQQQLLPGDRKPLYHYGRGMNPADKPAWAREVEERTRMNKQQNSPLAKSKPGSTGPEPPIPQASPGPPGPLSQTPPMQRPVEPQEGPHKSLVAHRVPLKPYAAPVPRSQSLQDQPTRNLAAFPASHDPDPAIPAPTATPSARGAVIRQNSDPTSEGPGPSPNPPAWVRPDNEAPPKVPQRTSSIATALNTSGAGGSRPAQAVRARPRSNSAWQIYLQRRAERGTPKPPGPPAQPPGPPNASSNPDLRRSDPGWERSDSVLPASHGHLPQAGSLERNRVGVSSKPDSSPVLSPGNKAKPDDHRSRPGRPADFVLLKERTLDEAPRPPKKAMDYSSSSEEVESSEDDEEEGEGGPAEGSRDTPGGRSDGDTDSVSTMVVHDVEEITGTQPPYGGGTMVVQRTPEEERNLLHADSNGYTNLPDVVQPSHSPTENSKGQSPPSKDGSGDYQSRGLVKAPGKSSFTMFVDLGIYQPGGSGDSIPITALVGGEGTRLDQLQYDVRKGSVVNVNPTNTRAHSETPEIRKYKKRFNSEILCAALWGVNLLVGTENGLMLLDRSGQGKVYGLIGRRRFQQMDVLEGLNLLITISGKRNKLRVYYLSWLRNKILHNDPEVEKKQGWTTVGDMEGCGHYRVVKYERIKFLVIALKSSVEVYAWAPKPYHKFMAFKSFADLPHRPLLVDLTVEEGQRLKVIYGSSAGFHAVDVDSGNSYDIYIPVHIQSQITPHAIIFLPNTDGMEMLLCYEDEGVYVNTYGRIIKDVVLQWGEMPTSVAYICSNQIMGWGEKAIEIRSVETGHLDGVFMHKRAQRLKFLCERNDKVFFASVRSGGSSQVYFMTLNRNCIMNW

Sequence of Cyclin-dependent kinase 1 (Homo sapiens) (P06493 whole entry, looked up): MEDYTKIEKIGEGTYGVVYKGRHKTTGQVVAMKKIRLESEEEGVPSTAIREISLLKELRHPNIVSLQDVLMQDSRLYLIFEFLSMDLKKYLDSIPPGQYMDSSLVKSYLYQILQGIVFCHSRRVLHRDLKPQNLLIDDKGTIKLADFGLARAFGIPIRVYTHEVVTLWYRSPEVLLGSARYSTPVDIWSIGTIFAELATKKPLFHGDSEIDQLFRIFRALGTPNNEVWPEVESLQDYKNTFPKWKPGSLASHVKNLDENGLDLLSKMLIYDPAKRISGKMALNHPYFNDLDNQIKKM
Sequence of Tyrosine-protein kinase CSK (P41240 2-450 limits assumed): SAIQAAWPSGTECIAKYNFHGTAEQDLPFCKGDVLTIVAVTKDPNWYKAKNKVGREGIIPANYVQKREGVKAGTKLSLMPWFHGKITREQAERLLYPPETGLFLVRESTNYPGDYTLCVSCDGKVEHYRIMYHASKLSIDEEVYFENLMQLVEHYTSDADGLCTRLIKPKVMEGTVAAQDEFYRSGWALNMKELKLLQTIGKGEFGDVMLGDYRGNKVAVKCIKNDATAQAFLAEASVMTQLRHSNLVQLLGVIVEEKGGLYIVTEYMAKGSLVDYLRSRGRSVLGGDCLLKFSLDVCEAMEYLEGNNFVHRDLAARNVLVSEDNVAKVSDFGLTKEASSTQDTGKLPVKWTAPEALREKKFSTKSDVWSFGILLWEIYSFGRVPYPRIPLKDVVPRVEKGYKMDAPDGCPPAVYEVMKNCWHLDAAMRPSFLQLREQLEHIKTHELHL

| SMILES | inhibition [1] [%] | inhibition [2] [%] | inhibition [3] [%] | inhibition [4] [%] | inhibition [5] [%] |
| --- | --- | --- | --- | --- | --- |
| CNc1cc(Oc2cc(C(=O)Nc3cc(-n4cnc(C)c4)cc(C(F)(F)F)c3)ccc2C)ncn1 | -2.8 |  |  |  |  |
| CNc1cc(Oc2cc(C(=O)Nc3cc(N4CCN(C)CC4)cc(C(F)(F)F)c3)ccc2C)ncn1 | 26.9 | 75.4 |  |  |  |
| CCN1CCN(Cc2ccc(NC(=O)c3ccc(C)c(Oc4ccnc5[nH]ccc45)c3)cc2C(F)(F)F)CC1 |  | 12.1 | 34.7 | 8.5 | 70.8 |
| CCN1CCN(Cc2ccc(NC(=O)c3ccc(C)c(/C=C/c4cnc5[nH]ccc5c4OC)c3)cc2C(F)(F)F)CC1 |  |  | -3.1 | 16.8 | 48.1 |
